Key:
Assay type in all cases: functional
A549 [1] = experiment: Antiproliferative activity against human A549 cells after 72 hrs by MTT assay; details: Homo sapiens, A549, 72 h
Procedure, shortened: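 A549 human lung adenocarcinoma epithelial cells were seeded and grown for 24 h, then exposed to compounds for a further 72 h. Proliferation was read by MTT, as assigned in the table footnote. GI50 was calculated by the Logit method from at least three independent experiments.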

HL-60 [2] = experiment: Antiproliferative activity against human HL60 cells after 72 hrs by SRB assay; details: Homo sapiens, HL-60, 72 h
Procedure, shortened: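 HL60 human promyelocytic leukemia cells were seeded and grown for 24 h, then given compounds and cultured for another 72 h. Read-out was SRB, per the table footnote. GI50 was obtained by the Logit method from three or more independent experiments.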

HL-60 [3] = experiment: Antiproliferative activity against human HL60 cells at 10^-8 mol/L after 72 hrs by SRB assay; details: HL-60, 72 h
A549 [4] = experiment: Antiproliferative activity against human A549 cells at 10^-7 mol/L after 72 hrs by MTT assay; details: A549, 72 h
HL-60 [5] = experiment: Antiproliferative activity against human HL60 cells at 10^-7 mol/L after 72 hrs by SRB assay; details: HL-60, 72 h
A549 [6] = experiment: Antiproliferative activity against human A549 cells at 10^-6 mol/L after 72 hrs by MTT assay; details: A549, 72 h
A549 [7] = experiment: Antiproliferative activity against human A549 cells at 10^-8 mol/L after 72 hrs by MTT assay; details: A549, 72 h
HL-60 [8] = experiment: Antiproliferative activity against human HL60 cells at 10^-6 mol/L after 72 hrs by SRB assay; details: HL-60, 72 h

Row | SMILES | GI50 (A549 [1]) | GI50 (HL-60 [2]) | inhibition at 0.01 µM (HL-60 [3]) | inhibition at 0.1 µM (A549 [4]) | inhibition at 0.1 µM (HL-60 [5]) | inhibition at 1 µM (A549 [6]) | inhibition at 0.01 µM (A549 [7]) | inhibition at 1 µM (HL-60 [8])
1 | COc1ccc2c3c(c4cc(OC)c(OC)cc4c2c1)[C@H](N)[C@@H]1CCCN1C3 | 400 nM | 1600 nM |  |  |  |  |  | 
2 | COc1cc2c3c(c4ccc(O)cc4c2cc1OC)CN1CCC[C@@H]1C3 | < 1 nM | < 1 nM | 86.5% | 92.3% | 87.1% | 94.8% | 86% | 89.7%
3 | COc1cc2c3c(c4cc(OC)c(OC)cc4c2cc1OC)[C@@H](O)[C@@H]1CCCN1C3 |  |  | 3.9% | 8.2% | 8.2% | 50% | 5.2% | 49.8%
4 | COc1ccc2c3c(c4cc(OC)c(OC)cc4c2c1)[C@@H](O)[C@H]1CCCN1C3 | > 10000 nM | > 10000 nM |  |  |  |  |  | 
5 | COc1ccc2c3c(c4cc(OC)c(OC)cc4c2c1)CN1CCCC[C@@H]1C3 | 900 nM | 500 nM |  |  |  |  |  | 
6 | c1c2c(cc3c1c1c(c4cc5c(cc43)OCCO5)CN3CCCC3C1)OCCO2 (racemic) |  |  | 0% | 6.3% | 8.2% | 38.6% | 8.7% | 11.2%
7 | COc1cc2c3c(c4cc(OC)c(OC)cc4c2cc1OC)[C@H](O)[C@@H]1CCCCN1C3 | 400 nM | 300 nM |  |  |  |  |  | 
8 | COc1cc2c3c(c4cc(OC)c(OC)cc4c2cc1OC)[C@H](N)[C@@H]1CCCN1C3 | 1100 nM | 300 nM |  |  |  |  |  | 
9 | COc1ccc2c3c(c4cc(OC)c(OC)cc4c2c1)C[C@@H]1CCCN1C3 [HYPOESTESTATIN 1] | 300 nM | 200 nM |  |  |  |  |  | 
10 | COc1cc2c3c(c4cc5c(cc4c2cc1OC)OCCO5)CC1CCCN1C3 (racemic) | 360 nM |  | 3.8% | 58.2% | 37% | 87.4% | 14% | 83.1%
11 | COc1ccc2c3c(c4cc(OC)c(OC)cc4c2c1)CN1CCC[C@H]1[C@H]3NC(=O)C(C)(C)C | > 10000 nM | > 10000 nM |  |  |  |  |  | 
12 | COc1cc2c3c(c4cc5c(cc4c2cc1OC)OCO5)CC1CCCN1C3 (racemic) |  |  | 11.7% | 22.4% | 9.4% | 70.3% | 15.9% | 62.9%
13 | COc1cc2c3c(c4cc(OC)c(OC)cc4c2cc1OC)CN1CCCC[C@@H]1C3 | < 1 nM | < 1 nM |  |  |  |  |  | 
14 | COc1ccc2c3c(c4cc(OC)c(OC)cc4c2c1)[C@H](O)[C@@H]1CCCN1C3 | > 10000 nM | > 10000 nM |  |  |  |  |  | 
15 | COc1ccc2c3c(c4cc(OC)c(OC)cc4c2c1)[C@H](NC(=O)C(C)(C)C)[C@@H]1CCCN1C3 | > 10000 nM | > 10000 nM |  |  |  |  |  | 
16 | COc1ccc2c3c(c4cc(OC)c(OC)cc4c2c1)C[C@H]1CCCCN1C3 [CRYPTOPLEURINE] | < 1 nM | < 1 nM |  |  |  |  |  | 
17 | COc1ccc2c3c(c4cc(OC)c(OC)cc4c2c1)CN1CCCC[C@@H]1[C@@H]3O | 300 nM | < 1 nM |  |  |  |  |  | 
18 | COc1ccc2c3c(c4cc(OC)c(OC)cc4c2c1)[C@@H](O)[C@H]1CCCCN1C3 | 20 nM | < 1 nM |  |  |  |  |  | 
19 | COc1ccc2c3c(c4cc(OC)c(OC)cc4c2c1)CN1CCCC[C@H]1[C@H]3O | 400 nM | < 1 nM |  |  |  |  |  | 
20 | COc1cc2c3c(c4cc(OC)c(OC)cc4c2cc1OC)CN1CCCC1C3 (racemic) [(+/-)-TYLOPHORINE] | 1300 nM | 100 nM | 14.9% | 61.4% | 40.5% | 72.3% | 6% | 71.3%
21 | COc1cc2c3c(c4cc(OC)c(OC)cc4c2cc1OC)[C@@H](O)[C@H]1CCCN1C3 | 1290 nM |  | 12.7% | 31.3% | 37.1% | 68.9% | 12.3% | 76%
22 | COc1cc2c3c(c4cc5c(cc4c2cc1OC)OCCO5)CN1CCCC1C3 (racemic) | 970 nM |  | 16% | 78.9% | 52.2% | 85.6% | 2.1% | 84.4%

— ChEMBL document CHEMBL1955742, “Synthesis and SAR studies of phenanthroindolizidine and phenanthroquinolizidine alkaloids as potent anti-tumor agents” (2012)
